The values below come from ChEMBL document CHEMBL1126664, “Pyrazoline bisphosphonate esters as novel antiinflammatory and antiarthritic agents” (1993).

Assay type in all cases: functional
The test system of experiment [1] is Mus musculus. The experiment can be described thus: Inhibition of delayed type hypersensitivity granuloma results at 100 mg/kg in dry weight. The method, boiled down: (§1)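 Groups of 10 female CF-1 mice (25 g) were sensitised sc over the inguinal lymph node with mBSA emulsion in Freund's incomplete adjuvant plus dextran. Two mBSA-soaked hydroxyapatite disks were implanted per mouse. Sc dosing ran daily from implantation to day 9, then granulomas were excised for wet and dry weights. Student's paired t test.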

Experiment [2] has as its system Mus musculus. The experiment can be described thus: Inhibition of delayed type hypersensitivity granuloma results at 100 mg/kg in wet weight. The method, boiled down: as §1
Experiment [3] concerns Mus musculus. The experiment can be described thus: Inhibition of antigen-induced arthritis (AIA) in mice at the dose of 25 mg/kg in the non-injected paw.
The test system of experiment [4] is Mus musculus. The experiment can be described thus: Inhibition of delayed type hypersensitivity granuloma results at 50 mg/kg in wet weight. The method, boiled down:
as §1

For experiment [5], the system named is Rattus norvegicus. The experiment can be described thus: Inhibition of rat adjuvant induced polyarthritis (AIP) at the dose of 60 mg/kg in the injected paw. The method, boiled down:
(§2)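 Rats received adjuvant (M. tuberculosis in mineral oil) into the left hindpaw on day 0. Compounds in sterile saline, pH 7.0, were given sc once daily for 28 days, with sc vehicle arthritic controls. Paw volume change in injected and noninjected hindpaws was measured on day 28 by mercury-displacement plethysmography.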

Experiment [6] concerns Rattus norvegicus. The experiment can be described thus: Inhibition of rat adjuvant-induced arthritis (AIP) at the dose of 100 mg/kg in the non-injected paw. The method, boiled down: as §2
The subject of experiment [7] is Mus musculus. The experiment can be described thus: Inhibition of antigen-induced arthritis (AIA) in mice at the dose of 50 mg/kg in the non-injected paw.
For experiment [8], the system named is Rattus norvegicus. The experiment can be described thus: Inhibition of rat adjuvant-induced arthritis (AIP) at the dose of 15 mg/kg in the non-injected paw. The method, boiled down: as §2
Experiment [9] concerns Mus musculus. As to the kind of experiment: Inhibition of delayed type hypersensitivity granuloma results at 50 mg/kg in dry weight. The method, boiled down: as §1
In experiment [10] the test system is Mus musculus. As to the kind of experiment: Inhibition of antigen-induced arthritis (AIA) in mice at the dose of 100 mg/kg in the non-injected paw.
In experiment [11] the test system is Rattus norvegicus. The experiment can be described thus: Inhibition of rat adjuvant-induced arthritis (AIP) at the dose of 5 mg/kg in the non-injected paw. The method, boiled down:
as §2

The subject of experiment [12] is Mus musculus. As to the kind of experiment: Inhibition of delayed type hypersensitivity granuloma at 25 mg/kg in wet weight. The method, boiled down:
as §1

For experiment [13], the system named is Mus musculus. As to the kind of experiment: Inhibition of delayed type hypersensitivity granuloma results at 25 mg/kg in dry weight. The method, boiled down: as §1
Experiment [14] concerns Rattus norvegicus. The experiment can be described thus: Inhibition of rat adjuvant induced polyarthritis (AIP) at the dose of 15 mg/kg in the injected paw. The method, boiled down:
as §2

Experiment [15] concerns Rattus norvegicus. The experiment can be described thus: Inhibition of rat adjuvant-induced arthritis (AIP) at the dose of 60 mg/kg in the non-injected paw. The method, boiled down:
as §2

Experiment [16] relates to Rattus norvegicus. The experiment can be described thus: Inhibition of rat adjuvant induced polyarthritis (AIP) at the dose of 5 mg/kg in the injected paw. The method, boiled down:
as §2

Experiment [17] has as its system Rattus norvegicus. The experiment can be described thus: Inhibition of rat adjuvant induced polyarthritis (AIP) at the dose of 100 mg/kg in the injected paw. The method, boiled down: as §2
Experiment [18] concerns Rattus norvegicus. The experiment can be described thus: Inhibition of rat adjuvant induced arthritis (AIP) at the dose of 15 mg/kg in the non-injected paw. The method, boiled down:
as §2

Experiment [19] concerns Mus musculus. As to the kind of experiment: Inhibition of antigen-induced arthritis (AIA) in mice at the dose of 100 mg/kg. The method, boiled down: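 Mice were immunised, boosted after 7 days, and challenged 14 days later with 200 μg mBSA in saline into the left rear stifle joint. Dosing was sc in saline at pH 7.0, 5 of 7 days, from challenge (day 0) to day 28. H&E sagittal joint sections were graded 1–5 each for soft tissue inflammation, pannus, and cartilage and bone erosion, then summed (max 20). One-way ANOVA vs vehicle.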

The test system of experiment [20] is Rattus norvegicus. The experiment can be described thus: Inhibition of rat adjuvant induced arthritis (AIP) at the dose of 100 mg/kg in the non-injected paw. The method, boiled down: as §2
For experiment [21], the system named is Mus musculus. The experiment can be described thus: Inhibition of delayed type hypersensitivity granuloma results at 200 mg/kg in dry weight. The method, boiled down:
as §1

Experiment [22] relates to Mus musculus. As to the kind of experiment: Inhibition of delayed type hypersensitivity granuloma results at 200 mg/kg in wet weight. The method, boiled down:
as §1

As for `O=C(C1=NNC(P(=O)(O)O)(P(=O)(O)O)C1)c1ccccc1`, the inhibition in vivo at 100 mg/kg in the experiment on Mus musculus [1] stood at 19%; in the experiment with Mus musculus [2], 18%.
As to `CCOP(=O)(OCC)C1(P(=O)(OCC)OCC)CC(C(=O)c2cccc(F)c2)=NN1`, the inhibition in vivo at 25 mg/kg with Mus musculus [3] stood at 42%; in the experiment with Mus musculus [12], 42%; with Mus musculus [13], 49%. The inhibition in vivo at 50 mg/kg with Mus musculus [4] came out at 45%; with Mus musculus [7] it was 52%; with Mus musculus [9], 51%. In addition, the inhibition in vivo at 60 mg/kg amounted to 8% in the experiment on Rattus norvegicus [5] and 46% in the experiment with Rattus norvegicus [15]. Moreover, the inhibition in vivo at 100 mg/kg amounted to 55% with Rattus norvegicus [6]; 55% with Mus musculus [10]; 65% in the experiment on Mus musculus [1]; 58% in the experiment with Mus musculus [2]; 22% with Rattus norvegicus [17]. The inhibition in vivo at 15 mg/kg in the experiment on Rattus norvegicus [8] worked out at 46%; with Rattus norvegicus [14], 4%. Further, the inhibition in vivo at 5 mg/kg with Rattus norvegicus [11] and in the experiment with Rattus norvegicus [16] was 0% throughout.
As for `CCOP(=O)(OCC)C1(P(=O)(OCC)OCC)CC(C(=O)c2ccccc2)=NN1C`, the inhibition in vivo at 100 mg/kg in the experiment on Mus musculus [1] came out at 8%; in the experiment with Mus musculus [2], 11%.
With `CCOP(=O)(OCC)C1(P(=O)(OCC)OCC)CC(C(=O)c2ccccc2C)=NN1`, the values for the inhibition in vivo at 15 mg/kg in the experiment with Rattus norvegicus [18] and in the experiment on Rattus norvegicus [14] were 49% and 18%, respectively. For the same compound, the inhibition in vivo at 100 mg/kg with Mus musculus [1] worked out at 48%; in the experiment with Mus musculus [2], 37%; in the experiment on Mus musculus [19], 8%; in the experiment on Rattus norvegicus [20], 66%; in the experiment on Rattus norvegicus [17] it was 9%.
For `CCOP(=O)(OCC)C1(P(=O)(OCC)OCC)CC(C(=O)c2ccccc2)=NN1CC(=O)OC`, the inhibition in vivo at 100 mg/kg in the experiment on Mus musculus [1] and with Mus musculus [2] was 1% each time.
In the case of `O=C(C1=NNC(P(=O)(O)O)(P(=O)(O)O)C1)C1CCCCC1`, the inhibition in vivo at 100 mg/kg in the experiment with Mus musculus [1] is 16%; in the experiment with Mus musculus [2] it was 1%.
Take `CCOP(=O)(OCC)C1(P(=O)(OCC)OCC)CC(C(=O)CC)=NN1`: the inhibition in vivo at 200 mg/kg came to 35% with Mus musculus [21] and 28% in the experiment on Mus musculus [22].
Take `CCOP(=O)(OCC)C1(P(=O)(OCC)OCC)CC(C(=O)c2ccc(C)cc2)=NN1`: the inhibition in vivo at 100 mg/kg with Mus musculus [1] was found to be 22%; in the experiment with Mus musculus [2] it was 20%.
Turning to `CCOP(=O)(OCC)C1(P(=O)(OCC)OCC)CC(C(=O)c2ccccc2)=NN1CCCN1N=C(C(=O)c2ccccc2)CC1(P(=O)(OCC)OCC)P(=O)(OCC)OCC`, the inhibition in vivo at 100 mg/kg with Mus musculus [1] is 5%; with Mus musculus [2] it was 10%.
